Key:
Format in all cases: functional
Malme-3M = assay: Cytotoxicity against human MALME-3M cells assessed as cell growth at 100 nM after 48 hrs by sulforhodamine B assay; conditions: read-out: Activity
M14 [1] = assay: Cytotoxicity against human M14 cells assessed as cell growth at 100 nM after 48 hrs by sulforhodamine B assay; conditions: M14, 48 h, read-out: Activity
UACC-257 = assay: Cytotoxicity against human UACC257 cells assessed as cell growth at 100 nM after 48 hrs by sulforhodamine B assay; conditions: UACC-257, 48 h, read-out: Activity
IGROV-1 = assay: Cytotoxicity against human IGROV1 cells assessed as cell growth at 100 nM after 48 hrs by sulforhodamine B assay; conditions: IGROV-1, 48 h, read-out: Activity
OVCAR-5 [2] = assay: Cytotoxicity against human OVCAR5 cells assessed as cell growth at 100 nM after 48 hrs by sulforhodamine B assay; conditions: OVCAR-5, 48 h, read-out: Activity
UO-31 = assay: Cytotoxicity against human UO31 cells assessed as cell growth at 100 nM after 48 hrs by sulforhodamine B assay; conditions: UO-31, 48 h, read-out: Activity
BT-549 [3] = assay: Cytotoxicity against human BT549 cells assessed as cell growth at 100 nM after 48 hrs by sulforhodamine B assay; conditions: BT-549, 48 h, read-out: Activity
Summary of the method: (§1)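 NCI-60 five-dose screen. Cells were grown in RPMI 1640 with 5% FBS and 2 mM L-glutamine, plated at 5000–40,000 cells/well and preincubated for 24 h. Time-zero plates were TCA-fixed. DMSO-solubilized drug was added at five concentrations (10-fold or ½-log serial dilutions) for 48 h at 37 °C, 5% CO2. Cells were TCA-fixed, stained with 0.4% SRB and read at 515 nm. Percent growth used time-zero, control and test absorbances.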

NCI-H23 = assay: Cytotoxicity against human NCI-H23 cells assessed as cell growth at 1 uM after 48 hrs by sulforhodamine B assay; conditions: NCI-H23, 48 h, read-out: Activity
OVCAR-3 [4] = assay: Cytotoxicity against human OVCAR-3 cells assessed as cell growth at 10 uM; conditions: read-out: Activity
Summary of the method: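 NCI-60 screen: cells grown in RPMI 1640 with 5% FBS and 2 mM L-glutamine, plated at 5000–40,000 cells/well according to doubling time, and preincubated 24 h at 37 °C, 5% CO2. The single 10 µM dose (DMSO stock) was added, then incubated 48 h. Cells were TCA-fixed and stained with 0.4% SRB, read at 515 nm, and growth % calculated against time-zero and control plates.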

NCI-H322M = assay: Cytotoxicity against human NCI-H322M cells assessed as cell growth at 1 uM after 48 hrs by sulforhodamine B assay; conditions: read-out: Activity
NCI-H460 [5] = assay: Cytotoxicity against human NCI-H460 cells assessed as cell growth at 0.01 uM after 48 hrs by sulforhodamine B assay; conditions: NCI-H460, 48 h, read-out: Activity
HCC 2998 [6] = assay: Cytotoxicity against human HCC2998 cells assessed as cell growth at 0.01 uM after 48 hrs by sulforhodamine B assay; conditions: HCC 2998, 48 h, read-out: Activity
M14 [7] = assay: Cytotoxicity against human M14 cells assessed as cell growth at 0.01 uM after 48 hrs by sulforhodamine B assay; conditions: M14, 48 h, read-out: Activity
SK-MEL-28 = assay: Cytotoxicity against human SK-MEL-28 cells assessed as cell growth at 0.01 uM after 48 hrs by sulforhodamine B assay; conditions: SK-MEL-28, 48 h, read-out: Activity
HCC 2998 [8] = assay: Cytotoxicity against human HCC2998 cells assessed as cell growth at 0.001 uM after 48 hrs by sulforhodamine B assay; conditions: HCC 2998, 48 h, read-out: Activity
HOP-62 = assay: Growth inhibition of human HOP62 cells after 48 hrs by sulforhodamine B assay; conditions: HOP-62, 48 h
Summary of the method: (§2)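 NCI 60-cell screen, five-dose mode. Cells grown in RPMI 1640 with 5% FBS and 2 mM L-glutamine and plated at 5000-40,000 cells/well according to doubling time. After 24 h preincubation, a Tz plate was TCA-fixed. Five concentrations (10-fold or 1/2 log dilutions) were applied for 48 h at 37 °C. SRB staining read at 515 nm. IC50 taken from [(Ti-Tz)/(C-Tz)]×100 = 50.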

UACC-62 = assay: Growth inhibition of human UACC62 cells after 48 hrs by sulforhodamine B assay; conditions: UACC-62, 48 h; for CC50: read-out: LC50 (the source's name); summary of the method: as §2
OVCAR-5 [9] = assay: Growth inhibition of human OVCAR5 cells after 48 hrs by sulforhodamine B assay; conditions: OVCAR-5, 48 h; for CC50: read-out: LC50 (the source's name); summary of the method: as §2
BT-549 [10] = assay: Cytotoxicity against human BT549 cells assessed as cell growth at 0.01 uM after 48 hrs by sulforhodamine B assay; conditions: BT-549, 48 h, read-out: Activity; summary of the method: as §1
K562 = assay: Cytotoxicity against human K562 cells assessed as cell growth at 100 nM after 48 hrs by sulforhodamine B assay; conditions: K562, 48 h, read-out: Activity
MOLT-4 = assay: Cytotoxicity against human MOLT4 cells assessed as cell growth at 100 nM after 48 hrs by sulforhodamine B assay; conditions: MOLT-4, 48 h, read-out: Activity
MDA-MB-231 = assay: Cytotoxicity against human MDA-MB-231 cells assessed as cell growth at 1 uM after 48 hrs by sulforhodamine B assay; conditions: MDA-MB-231, 48 h, read-out: Activity
COLO 205 = assay: Cytotoxicity against human COLO205 cells assessed as cell growth at 10 uM; conditions: read-out: Activity
Summary of the method: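 Single-dose NCI-60 screen at 10 µM. Cells were grown in RPMI 1640 with 5% FBS and 2 mM L-glutamine, then treated for 48 h at 37 °C. Protein was measured by SRB staining with absorbance at 515 nm. Percentage growth was recorded, and inhibition percentage was calculated as 100 minus growth percentage.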

NCI-H460 [11] = assay: Cytotoxicity against human NCI-H460 cells assessed as cell growth at 10 uM after 48 hrs by sulforhodamine B assay; conditions: NCI-H460, 48 h, read-out: Activity
NCI-H522 = assay: Cytotoxicity against human NCI-H522 cells assessed as cell growth at 10 uM after 48 hrs by sulforhodamine B assay; conditions: NCI-H522, 48 h, read-out: Activity
HT-29 = assay: Cytotoxicity against human HT-29 cells assessed as cell growth at 10 uM after 48 hrs by sulforhodamine B assay; conditions: HT-29, 48 h, read-out: Activity
OVCAR-3 [12] = assay: Cytotoxicity against human OVCAR-3 cells assessed as cell growth at 10 uM after 48 hrs by sulforhodamine B assay; conditions: OVCAR-3, 48 h, read-out: Activity
NCI/ADR-RES = assay: Cytotoxicity against human NCI/ADR-RES cells assessed as cell growth at 10 uM after 48 hrs by sulforhodamine B assay; conditions: read-out: Activity
TK-10 = assay: Cytotoxicity against human TK10 cells assessed as cell growth at 10 uM after 48 hrs by sulforhodamine B assay; conditions: TK-10, 48 h, read-out: Activity
[13] = Cytotoxicity against human Hs 578T cells assessed as cell growth at 10 uM after 48 hrs by sulforhodamine B assay; conditions: read-out: Activity

Row | SMILES | growth at 0.1 µM (Malme-3M) [%] | growth at 0.1 µM (M14 [1]) [%] | growth at 0.1 µM (UACC-257) [%] | growth at 0.1 µM (IGROV-1) [%] | growth at 0.1 µM (OVCAR-5 [2]) [%] | growth at 0.1 µM (UO-31) [%] | growth at 0.1 µM (BT-549 [3]) [%] | growth at 1 µM (NCI-H23) [%] | growth at 10 µM (OVCAR-3 [4]) [%] | growth at 1 µM (NCI-H322M) [%] | growth at 0.01 µM (NCI-H460 [5]) [%] | growth at 0.01 µM (HCC 2998 [6]) [%] | growth at 0.01 µM (M14 [7]) [%] | growth at 0.01 µM (SK-MEL-28) [%] | growth at 0.001 µM (HCC 2998 [8]) [%] | GI50 (HOP-62) [µM] | LC50 (50% lethal concentration) (HOP-62) [µM] | TGI (HOP-62) [µM] | GI50 (UACC-62) [µM] | TGI (UACC-62) [µM] | further results
1 | COc1cc(C)cc(-c2c(-c3ccnc(-c4ccc(N(C)C)cc4)c3)cnn2CC#N)c1 | 49 | -16 | 41 | 2 | 53 | 45 | -18 | 17 | 27 | 34 | 35 | 30 | -19 | 20 | 96 | 0.263 | > 100 | > 100 | 0.0619 | > 100 | CC50 (UACC-62): > 100 µM; GI50 (OVCAR-5 [9]): > 100 µM; TGI (OVCAR-5 [9]): > 100 µM; CC50 (OVCAR-5 [9]): > 100 µM; growth at 0.01 µM (BT-549 [10]): 44%; growth at 0.1 µM (K562): 7%; growth at 0.1 µM (MOLT-4): 9%; growth at 1 µM (MDA-MB-231): 17%; growth at 10 µM (COLO 205): -71.1%; growth at 10 µM (NCI-H460 [11]): -55%; growth at 10 µM (NCI-H522): -52%; growth at 10 µM (HT-29): -48%; growth at 10 µM (OVCAR-3 [12]): 1%; growth at 10 µM (NCI/ADR-RES): 3%; growth at 10 µM (TK-10): 34%; growth at 10 µM [13]: 16%
2 | Cc1cc(O)cc(-c2nn(CC#N)cc2-c2ccnc(-c3ccc(N(C)C)cc3)c2)c1 | 94 | 82 | 83 | 87 | 97 | 82 | 87 | 24 | 41.9 | 38 | 102 | 88 | 92 | 94 | 91 | 2.82 | > 100 | 23.4 | 3.05 | 14 | CC50 (UACC-62): 72.1 µM; GI50 (OVCAR-5 [9]): 1.49 µM; TGI (OVCAR-5 [9]): 60.4 µM; CC50 (OVCAR-5 [9]): > 100 µM; growth at 0.01 µM (BT-549 [10]): 91%; growth at 0.1 µM (K562): 80%; growth at 0.1 µM (MOLT-4): 89%; growth at 1 µM (MDA-MB-231): 11%; growth at 10 µM (COLO 205): 38.9%; growth at 10 µM (NCI-H460 [11]): -59%; growth at 10 µM (NCI-H522): -57%; growth at 10 µM (HT-29): -52%; growth at 10 µM (OVCAR-3 [12]): -70%; growth at 10 µM (NCI/ADR-RES): -4%; growth at 10 µM (TK-10): -14%; growth at 10 µM [13]: -32%
3 | COc1cc(C)cc(-c2nn(CC#N)cc2-c2ccnc(-c3ccc(N(C)C)cc3)c2)c1 | 46 | -12 | 28 | 16 | 79 | 39 | 66 | 15 | 2.79 | 52 | 106 | 107 | 93 | 102 | 106 | 0.39 | > 100 | 18.7 | 0.337 | 40.7 | CC50 (UACC-62): > 100 µM; GI50 (OVCAR-5 [9]): 3.98 µM; TGI (OVCAR-5 [9]): > 100 µM; CC50 (OVCAR-5 [9]): > 100 µM; growth at 0.01 µM (BT-549 [10]): 100%; growth at 0.1 µM (K562): 10%; growth at 0.1 µM (MOLT-4): 39%; growth at 1 µM (MDA-MB-231): -15%; growth at 10 µM (COLO 205): -73.2%; growth at 10 µM (NCI-H460 [11]): -51%; growth at 10 µM (NCI-H522): -64%; growth at 10 µM (HT-29): -66%; growth at 10 µM (OVCAR-3 [12]): -42%; growth at 10 µM (NCI/ADR-RES): -10%; growth at 10 µM (TK-10): -3%; growth at 10 µM [13]: -5%

— ChEMBL document CHEMBL1165950, “Design and synthesis of new potent anticancer pyrazoles with high FLT3 kinase inhibitory selectivity” (Bioorg Med Chem, 2010)
